Converted amounts (≈) assume the structure as drawn.
Columns and labels:
[1] = test system: Staphylococcus aureus; experiment: Antimicrobial activity against Staphylococcus aureus 6 expressing inducible ermB after 20 hrs by agar dilution method; format: functional
Method in brief: (§1)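 Agar dilution MIC. S. aureus seed culture was grown in sensitivity test broth. Cell suspension (about 10⁶ CFU/ml) was inoculated onto sensitivity disk agar with 5% horse blood and incubated at 37 °C for 20 h. MIC was the lowest drug concentration that prevented visible growth.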

[2] = test system: Streptococcus pneumoniae; experiment: Antimicrobial activity against drug-susceptible Streptococcus pneumoniae DP1 Type1 after 20 hrs by agar dilution method; format: functional
Method in brief: (§2)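 Streptococci, H. influenzae and M. catarrhalis were precultured on blood agar plates. Suspensions of about 10⁶ CFU/ml were inoculated onto sensitivity disk agar supplemented with 5% horse blood and incubated at 37 °C for 20 h. MIC was read as the lowest drug concentration with no visible growth.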

[3] = test system: Streptococcus pneumoniae; experiment: Antimicrobial activity against Streptococcus pneumoniae 6 constitutively expressing ermB after 20 hrs by agar dilution method; format: functional; settings: Streptococcus pneumoniae, 20 h; read-out: MIC; method in brief: as §2
[4] = test system: Haemophilus influenzae; experiment: Antimicrobial activity against drug-susceptible Haemophilus influenzae 2 after 20 hrs by agar dilution method; format: functional; method in brief: as §2
[5] = test system: Haemophilus influenzae; experiment: Antimicrobial activity against drug-susceptible Haemophilus influenzae 4 after 20 hrs by agar dilution method; format: functional; method in brief: as §2
[6] = test system: Streptococcus pneumoniae; experiment: Antimicrobial activity against Streptococcus pneumoniae 5 constitutively expressing ermB/mefA after 20 hrs by agar dilution method; format: functional; settings: Streptococcus pneumoniae, 20 h; read-out: MIC; method in brief: as §2
[7] = test system: Staphylococcus aureus; experiment: Antimicrobial activity against drug-susceptible Staphylococcus aureus 2 after 20 hrs by agar dilution method; format: functional; method in brief: as §1
[8] = test system: Streptococcus pneumoniae; experiment: Antimicrobial activity against drug-susceptible Streptococcus pneumoniae 3 after 20 hrs by agar dilution method; format: functional; settings: Streptococcus pneumoniae, 20 h; read-out: MIC; method in brief: as §2
[9] = test system: Streptococcus pyogenes; experiment: Antimicrobial activity against drug-susceptible Streptococcus pyogenes 1 after 20 hrs by agar dilution method; format: functional; method in brief: as §2
[10] = test system: Streptococcus pneumoniae; experiment: Antimicrobial activity against drug-susceptible Streptococcus pneumoniae 2 after 20 hrs by agar dilution method; format: functional; method in brief: as §2
[11] = test system: Streptococcus pyogenes; experiment: Antimicrobial activity against Streptococcus pyogenes 2 constitutively expressing ermB after 20 hrs by agar dilution method; format: functional; method in brief: as §2
[12] = test system: Haemophilus influenzae; experiment: Antimicrobial activity against drug-susceptible Haemophilus influenzae 1 after 20 hrs by agar dilution method; format: functional; method in brief: as §2
[13] = test system: Streptococcus pneumoniae; experiment: Antimicrobial activity against Streptococcus pneumoniae 4 constitutively expressing ermB after 20 hrs by agar dilution method; format: functional; settings: Streptococcus pneumoniae, 20 h; read-out: MIC; method in brief: as §2
[14] = test system: Staphylococcus aureus; experiment: Antimicrobial activity against Staphylococcus aureus 4 constitutively expressing ermA after 20 hrs by agar dilution method; format: functional; method in brief: as §1
[15] = test system: Streptococcus pneumoniae; experiment: Antimicrobial activity against Streptococcus pneumoniae 10 expressing mefA after 20 hrs by agar dilution method; format: functional; method in brief: as §2
[16] = test system: Staphylococcus aureus; experiment: Antimicrobial activity against drug-susceptible Staphylococcus aureus 209P JC-1 after 20 hrs by agar dilution method; format: functional; method in brief: as §1
[17] = test system: Staphylococcus aureus; experiment: Antimicrobial activity against Staphylococcus aureus 5 expressing inducible ermB after 20 hrs by agar dilution method; format: functional; method in brief: as §1
[18] = test system: Streptococcus pneumoniae; experiment: Antimicrobial activity against Streptococcus pneumoniae 7 expressing inducible ermB after 20 hrs by agar dilution method; format: functional; method in brief: as §2
[19] = test system: Streptococcus pyogenes; experiment: Antimicrobial activity against Streptococcus pyogenes 3 expressing mefA after 20 hrs by agar dilution method; format: functional; method in brief: as §2
[20] = test system: Streptococcus pneumoniae; experiment: Antimicrobial activity against Streptococcus pneumoniae 9 expressing mefA after 20 hrs by agar dilution method; format: functional; method in brief: as §2
[21] = test system: Moraxella catarrhalis; experiment: Antimicrobial activity against drug-susceptible Moraxella catarrhalis 2 after 20 hrs by agar dilution method; format: functional; method in brief: as §2
[22] = test system: Streptococcus pneumoniae; experiment: Antimicrobial activity against Streptococcus pneumoniae 8 expressing inducible ermB after 20 hrs by agar dilution method; format: functional; method in brief: as §2
[23] = test system: Moraxella catarrhalis; experiment: Antimicrobial activity against drug-susceptible Moraxella catarrhalis 1 after 20 hrs by agar dilution method; format: functional; method in brief: as §2
[24] = test system: Haemophilus influenzae; experiment: Antimicrobial activity against drug-susceptible Haemophilus influenzae 3 after 20 hrs by agar dilution method; format: functional; method in brief: as §2
[25] = test system: Staphylococcus aureus; experiment: Antimicrobial activity against drug-susceptible Staphylococcus aureus 3 after 20 hrs by agar dilution method; format: functional; method in brief: as §1
[26] = test system: Staphylococcus aureus; experiment: Antimicrobial activity against Staphylococcus aureus 6 expressing inducible ermC after 20 hrs by agar dilution method
[27] = Streptococcus pneumoniae, 20 h, read-out: MIC
[28] = Haemophilus influenzae, 20 h, read-out: MIC
[29] = Staphylococcus aureus, 20 h, read-out: MIC
[30] = Streptococcus pyogenes, 20 h, read-out: MIC
[31] = Staphylococcus aureus, 209P, 20 h, read-out: MIC
[32] = Moraxella catarrhalis, 20 h, read-out: MIC

Row | SMILES | MIC [1] | MIC [2, 27] | MIC [3] | MIC [4, 28] | MIC [5, 28] | MIC [6] | MIC [7, 29] | MIC [8] | MIC [9, 30] | MIC [10, 27] | MIC [11] | MIC [12, 28] | MIC [13] | MIC [14] | MIC [16, 31] | MIC [17, 29] | MIC [21, 32] | MIC [23, 32] | MIC [24, 28] | MIC [25, 29] | further results
1 | CCOC(=O)[C@H]1[C@H](C)O[C@@H](O[C@H]2[C@H](N(C)C)[C@@H](O)[C@H](O[C@H]3[C@@H](CC=O)C[C@@H](C)[C@@H](O)CN(C)CCC[C@H](C/C=C/c4cccc5ccccc45)OC(=O)C[C@@H](OC(=O)CC)[C@@H]3OC)O[C@@H]2C)C[C@@]1(C)O | 1 µg/mL (≈ 1.01 µM) | 0.06 µg/mL (≈ 0.0609 µM) | 64 µg/mL (≈ 65 µM) | 16 µg/mL (≈ 16.2 µM) | 16 µg/mL (≈ 16.2 µM) | 64 µg/mL (≈ 65 µM) | 2 µg/mL (≈ 2.03 µM) | 0.06 µg/mL (≈ 0.0609 µM) | 0.25 µg/mL (≈ 0.254 µM) | 0.13 µg/mL (≈ 0.132 µM) | 64 µg/mL (≈ 65 µM) | 64 µg/mL (≈ 65 µM) | 64 µg/mL (≈ 65 µM) | > 128 µg/mL | 1 µg/mL (≈ 1.01 µM) | 0.5 µg/mL (≈ 0.507 µM) | 2 µg/mL (≈ 2.03 µM) | 2 µg/mL (≈ 2.03 µM) | 16 µg/mL (≈ 16.2 µM) | 0.5 µg/mL (≈ 0.507 µM) | MIC [15, 27]: 0.06 µg/mL (≈ 0.0609 µM); MIC [18, 27]: 4 µg/mL (≈ 4.06 µM); MIC [19, 30]: 1 µg/mL (≈ 1.01 µM); MIC [20, 27]: 0.06 µg/mL (≈ 0.0609 µM); MIC [22, 27]: 2 µg/mL (≈ 2.03 µM)
2 | CCOC(=O)[C@H]1[C@H](C)O[C@@H](O[C@H]2[C@H](N(C)C)[C@@H](O)[C@H](O[C@H]3[C@@H](CC=O)C[C@@H](C)[C@@H](O)CN(C)CCC[C@H](C/C=C/c4ccc5ccccc5c4)OC(=O)C[C@@H](OC(=O)CC)[C@@H]3OC)O[C@@H]2C)C[C@@]1(C)O | 1 µg/mL (≈ 1.01 µM) | 0.06 µg/mL (≈ 0.0609 µM) | 32 µg/mL (≈ 32.5 µM) | 8 µg/mL (≈ 8.12 µM) | 16 µg/mL (≈ 16.2 µM) | 32 µg/mL (≈ 32.5 µM) | 2 µg/mL (≈ 2.03 µM) | 0.13 µg/mL (≈ 0.132 µM) | 0.25 µg/mL (≈ 0.254 µM) | 0.06 µg/mL (≈ 0.0609 µM) | 32 µg/mL (≈ 32.5 µM) | 32 µg/mL (≈ 32.5 µM) | 32 µg/mL (≈ 32.5 µM) | 64 µg/mL (≈ 65 µM) | 0.5 µg/mL (≈ 0.507 µM) | 0.5 µg/mL (≈ 0.507 µM) | 2 µg/mL (≈ 2.03 µM) | 2 µg/mL (≈ 2.03 µM) | 16 µg/mL (≈ 16.2 µM) | 0.5 µg/mL (≈ 0.507 µM) | MIC [15, 27]: 0.13 µg/mL (≈ 0.132 µM); MIC [18, 27]: 8 µg/mL (≈ 8.12 µM); MIC [19, 30]: 1 µg/mL (≈ 1.01 µM); MIC [20, 27]: 0.13 µg/mL (≈ 0.132 µM); MIC [22, 27]: 8 µg/mL (≈ 8.12 µM)
3 | CCOC(=O)[C@H]1[C@H](C)O[C@@H](O[C@H]2[C@H](N(C)C)[C@@H](O)[C@H](O[C@H]3[C@@H](CC=O)C[C@@H](C)[C@@H](O)CN(C)CC(/C=C/Cc4cnc5ccccc5c4)CCOC(=O)C[C@@H](OC(=O)CC)[C@@H]3OC)O[C@@H]2C)C[C@@]1(C)O (stereo in doubt; form 1) | 0.25 µg/mL (≈ 0.253 µM) | < 0.008 µg/mL | 128 µg/mL (≈ 130 µM) | 2 µg/mL (≈ 2.03 µM) | – | 128 µg/mL (≈ 130 µM) | 0.25 µg/mL (≈ 0.253 µM) | 0.015 µg/mL (≈ 0.0152 µM) | – | 0.03 µg/mL (≈ 0.0304 µM) | > 128 µg/mL | 32 µg/mL (≈ 32.4 µM) | 128 µg/mL (≈ 130 µM) | > 128 µg/mL | 0.13 µg/mL (≈ 0.132 µM) | 0.13 µg/mL (≈ 0.132 µM) | 1 µg/mL (≈ 1.01 µM) | 1 µg/mL (≈ 1.01 µM) | 8 µg/mL (≈ 8.11 µM) | 0.13 µg/mL (≈ 0.132 µM) | MIC [5]: 4 µg/mL (≈ 4.06 µM); MIC [9]: 0.03 µg/mL (≈ 0.0304 µM); MIC [15]: 0.015 µg/mL (≈ 0.0152 µM); MIC [18]: 1 µg/mL (≈ 1.01 µM); MIC [19]: 0.13 µg/mL (≈ 0.132 µM); MIC [20]: 0.015 µg/mL (≈ 0.0152 µM); MIC [22]: 1 µg/mL (≈ 1.01 µM)
4 | CCOC(=O)[C@H]1[C@H](C)O[C@@H](O[C@H]2[C@H](N(C)C)[C@@H](O)[C@H](O[C@H]3[C@@H](CC=O)C[C@@H](C)[C@@H](O)CN(C)CCC[C@H](C/C=C/c4ccc5ncccc5c4)OC(=O)C[C@@H](OC(=O)CC)[C@@H]3OC)O[C@@H]2C)C[C@@]1(C)O | 0.25 µg/mL (≈ 0.253 µM) | 0.015 µg/mL (≈ 0.0152 µM) | > 128 µg/mL | 4 µg/mL (≈ 4.06 µM) | 8 µg/mL (≈ 8.11 µM) | > 128 µg/mL | 0.5 µg/mL (≈ 0.507 µM) | 0.015 µg/mL (≈ 0.0152 µM) | 0.06 µg/mL (≈ 0.0608 µM) | 0.03 µg/mL (≈ 0.0304 µM) | > 128 µg/mL | 32 µg/mL (≈ 32.4 µM) | > 128 µg/mL | > 128 µg/mL | 0.25 µg/mL (≈ 0.253 µM) | 0.25 µg/mL (≈ 0.253 µM) | 1 µg/mL (≈ 1.01 µM) | 1 µg/mL (≈ 1.01 µM) | 8 µg/mL (≈ 8.11 µM) | 0.25 µg/mL (≈ 0.253 µM) | MIC [15, 27]: 0.03 µg/mL (≈ 0.0304 µM); MIC [18, 27]: 8 µg/mL (≈ 8.11 µM); MIC [19, 30]: 0.25 µg/mL (≈ 0.253 µM); MIC [20, 27]: 0.03 µg/mL (≈ 0.0304 µM); MIC [22, 27]: 8 µg/mL (≈ 8.11 µM)
5 | CCOC(=O)[C@H]1[C@H](C)O[C@@H](O[C@H]2[C@H](N(C)C)[C@@H](O)[C@H](O[C@H]3[C@@H](CC=O)C[C@@H](C)[C@@H](O)CN(CCCCc4ccccc4)CCC(C)NC(=O)C[C@@H](OC(=O)CC)[C@@H]3OC)O[C@@H]2C)C[C@@]1(C)OC(C)=O (stereo in doubt; form 2) | – | – | – | – | – | – | – | – | – | – | – | – | – | – | – | – | – | – | – | – | MIC [2]: 0.13 µg/mL (≈ 0.133 µM); MIC [4]: 1 µg/mL (≈ 1.02 µM); MIC [5]: 8 µg/mL (≈ 8.18 µM); MIC [7]: 1 µg/mL (≈ 1.02 µM); MIC [9]: 0.06 µg/mL (≈ 0.0613 µM); MIC [10]: 0.25 µg/mL (≈ 0.256 µM); MIC [26]: 0.5 µg/mL (≈ 0.511 µM); MIC [12]: 32 µg/mL (≈ 32.7 µM); MIC [16]: 0.25 µg/mL (≈ 0.256 µM); MIC [17]: 0.25 µg/mL (≈ 0.256 µM); MIC [18]: 32 µg/mL (≈ 32.7 µM); MIC [19]: 0.25 µg/mL (≈ 0.256 µM); MIC [21]: 0.25 µg/mL (≈ 0.256 µM); MIC [22]: 32 µg/mL (≈ 32.7 µM); MIC [23]: 0.13 µg/mL (≈ 0.133 µM); MIC [24]: 8 µg/mL (≈ 8.18 µM); MIC [25]: 0.25 µg/mL (≈ 0.256 µM)

From ChEMBL document CHEMBL1151705, “Novel azalides derived from 16-membered macrolides. Part II: Isolation of the linear 9-formylcarboxylic acid and its sequential macrocyclization with an amino alcohol or an azidoamine” (2008)
